Bioassay records as filed in PubChem.
Sampled rows, rich in hits. Any-hit rate of the full collection: about 2.5%.
E-selectin induc = E-selectin induction on HUVECs; P16581; HUVEC E-selectin immunofluorescence imaging; normalized: neutral wells 0, TNF-alpha wells 100; activation, % at 7.58 µM; hit rate 0.37% among 260,000;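 active = mean E-selectin-positive cell signal at least 10% of the positive control, reached in at least 60% of replicates, without over 20% cell loss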
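material = human umbilical vein endothelial cells (HUVEC), E-selectin induction | quantity = 3,000 cells/well | medium = EGM-2 growth medium on 0.1% gelatin-coated wells | technique = immunofluorescence imaging | read-out basis = % PE-positive cells | control set = TNF-alpha positive control, DMSO neutral control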
SIRT5 block = inhibitors of human sirtuin-5 desuccinylase; Q9NXA8; AID 652115; Purified SirT5, succinyl-peptide AMC, trypsin-coupled fluorescence; hit rate 1.1% among 330,000; inhibition, % at 15 µM; in the data active = inhibition above about 15%
Target sequence (Q9NXA8 whole entry, looked up): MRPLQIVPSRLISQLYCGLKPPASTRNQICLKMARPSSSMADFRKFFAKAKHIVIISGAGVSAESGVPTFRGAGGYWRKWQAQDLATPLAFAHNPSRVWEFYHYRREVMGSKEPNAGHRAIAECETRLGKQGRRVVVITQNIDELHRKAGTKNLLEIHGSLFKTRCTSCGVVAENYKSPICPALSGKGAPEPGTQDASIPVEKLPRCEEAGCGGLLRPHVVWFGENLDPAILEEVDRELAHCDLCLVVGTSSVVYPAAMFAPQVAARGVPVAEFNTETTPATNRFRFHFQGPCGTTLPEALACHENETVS
miR-122 sensor = blocks miR-122 activity in Huh7 sensor cells | Huh7 miR-122 Renilla luciferase sensor, 48 h; neutral wells = 0, positive control = 100 | activation (reporter increase), % at 12.5 µM | hit rate 0.3% among 340,000;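 active = mean replicate activation score at least 90 and every replicate individually at or above 90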;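 also: higher luciferase means less miR-122 activity so hits act as miR-122 inhibitors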
S100A4 inh HTS = inhibitors of human S100A4 binding to myosin IIA peptide; P26447; S100A4/TAMRA-MyoIIA peptide fluorescence polarization; inhibition, % at 10.7 µM; hit rate 0.14% among 360,000; AID 652163;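 active = mean inhibition of at least 70% across replicates, with every replicate also reaching that level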
Target sequence (P26447 whole entry, looked up): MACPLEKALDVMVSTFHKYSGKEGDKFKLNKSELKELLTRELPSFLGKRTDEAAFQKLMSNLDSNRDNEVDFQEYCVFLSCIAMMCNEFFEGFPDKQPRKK
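incubation = readout 5 min after mixing, signal stable up to 60 min | system = S100A4 monomer protein | buffer or medium = HEPES pH 7.2 with CaCl2, KCl, NaCl, DTT, Triton | benchmarks = neutral control DMSO, positive control TFP | also added = fluorescent myosin IIA peptide, 5 nM | compound dosing = one concentration per compound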
FGF22 binding = FGF22 (human) thermal shift binding; AID 651658; Q9HCT0; recombinant FGF22 thermal shift, SYPRO orange fluorescence; percent of sucrose octasulfate shift, DMSO zero; hit rate 1.5% among 340,000; activity (Tm shift, normalised), % at 9.99 µM;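 active = mean Tm shift, scaled 0 neutral to 100 positive control, at about 1.3% or above, every replicate too, limit read from the data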
Target sequence (Q9HCT0 whole entry, looked up): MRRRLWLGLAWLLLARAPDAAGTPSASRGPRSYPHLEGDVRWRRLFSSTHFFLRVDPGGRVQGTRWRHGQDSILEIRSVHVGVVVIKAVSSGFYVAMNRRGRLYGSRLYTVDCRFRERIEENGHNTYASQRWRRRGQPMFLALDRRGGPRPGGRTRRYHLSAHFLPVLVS
Active calls of the source: *; nt = not tested or not shown; [ ] = dose if it differs, or a comment.

SMILES	E-selectin induc	SIRT5 block	miR-122 sensor	S100A4 inh HTS	FGF22 binding
C[C@H]1CN([C@@H](C)CO)C(=O)c2cc(NC(=O)C3CCCCC3)ccc2O[C@H]1CN(C)Cc1ccc(Cl)c(Cl)c1	0.5	1.4	0.5[16.7 µM]	-16.0	0.1
CN1C(=O)c2cc(NC(=O)Nc3ccc(F)cc3)ccc2OC[C@H]2O[C@@H](CC(=O)NC3CCC3)CC[C@H]21	0.2	1.2	2.5[16.7 µM]	1.1	-0.1
CC(C)c1cn([C@H]2C[C@@H]3O[C@@H](CO)CC[C@@H]3O[C@@H]2CCc2ccc(C#CC3(O)CCCC3)cc2)nn1	nt	3.2	nt	-36.4	nt
COc1ccccc1-c1csc(C(C)(O)c2ccccc2)n1 (centres undefined)	0.3	16.0*	0.2	-7.9	-0.6
c1ccc(-c2nn3c(-c4ccccc4)nnc3o2)cc1	1.2	-2.8	11.2	-2.7	-0.2
O=C(N[C@@H]1C[C@@H]2O[C@H](CO)CC[C@@H]2O[C@@H]1CCc1ccc(C#Cc2ccccc2)cc1)c1ccccn1	nt	4.7	nt	4.6	nt
O=C(Cc1nnc(NC(=O)Nc2ccc(Cl)cc2)s1)NCc1ccccc1	nt	38.3*	nt	2.9	0.1
C/[N+]([O-])=C/c1c(OCc2ccc(Cl)cc2Cl)ccc2ccccc12	nt	0.8	nt	3.1	44.9*
COc1ccc(S(=O)(=O)N[C@@H]2C=C[C@H](CC(=O)NCCc3ccncc3)O[C@H]2CO)cc1	0.8	nt	nt	nt	nt
COc1ccc(NS(=O)(=O)c2cccs2)cn1	-2.1	-1.4	-0.8	-6.0	0.0
COc1ccc(S(=O)(=O)Nc2ccc3c(c2)C(=O)N([C@@H](C)CO)C[C@@H](C)[C@@H](CN(C)S(=O)(=O)c2ccc(OC)cc2)OCCCC[C@H](C)O3)cc1	-0.2	nt	0.0[16.7 µM]	nt	-0.1
CO[C@H]1CN(C)C(=O)c2ccc(NS(C)(=O)=O)cc2OC[C@H](C)N(Cc2cncnc2)C[C@@H]1C	-0.2	-2.3	nt	6.8	-0.1
CC(=O)N1CC2(C1)[C@@H](c1ccc(-c3ccccc3C)cc1)[C@@H](CO)N2C(C)=O	0.8	-2.5	nt	-2.6	-0.1
CC(=O)N1CC2(C1)[C@H](c1ccc(-c3ccc(C#N)cc3)cc1)[C@H](CO)N2C(C)=O	-0.2	0.7	nt	-2.6	-0.1
O=C(NCC[C@H]1CC[C@H](NC(=O)C2CCOCC2)[C@H](CO)O1)Nc1ccc(Cl)cc1	-0.4	1.7	nt	0.5	nt
Cc1cn(CC(=O)NCc2ccccc2)c(=O)[nH]c1=O	1.7	19.6*	-1.1	-1.4	0.1
O=S(=O)(Cc1ccccc1)N1CCCCN2[C@H](CO)[C@H](c3ccc(-c4ccccc4)cc3)[C@@H]2C1	-0.9	-1.6	6.5[16.7 µM]	-5.1	0.0
CN1CCC(=NNC(=O)C(=O)Nc2cccc(Br)c2)CC1	nt	0.6	nt	2.5	42.9*
COc1ccc(N(C)S(=O)(=O)c2ccc(Cl)c(C(=O)NCCc3ccc(Cl)cc3)c2)cc1	nt	-1.0	16.8	2.6	43.4*
COc1ccc(S(=O)(=O)N(C)C[C@H]2Oc3ccc(NC(=O)Nc4cccc5ccccc45)cc3C(=O)N([C@H](C)CO)C[C@H]2C)cc1	0.0	nt	46.4[16.7 µM]	nt	nt
CCNC(=O)C[C@@H]1CC[C@H]2[C@@H](COC[C@H](O)CN2Cc2ccccc2F)O1	0.0	-1.8	3.4[16.7 µM]	1.4	0.0
CCOc1c2ccc(C(=O)N[C@H](C)C3CCCCC3)cc2nn1CCOC	0.1	-17.0	11.1	-0.3	44.2*
COC(=O)C(CCSC)NC(=O)/C=C/c1ccc(OC)cc1 (centres undefined)	1.3	1.0	4.4	-0.4	43.5*
O=C(C[C@@H]1C[C@H]2c3cc(NC(=O)CC4CC4)ccc3O[C@H]2[C@@H](CO)O1)NCc1ccncc1	0.8	-2.2	6.7[16.7 µM]	-0.1	-0.4
O=C(C[C@H]1CC[C@@H]2[C@H](COC[C@@H](O)CN2C(=O)c2cnccn2)O1)NCc1ccccc1	0.0	1.1	5.8[16.7 µM]	3.2	0.1
SMILES	E-selectin induc	SIRT5 block	miR-122 sensor	S100A4 inh HTS	FGF22 binding
CCC(c1nc2ccccc2[nH]1)n1c(-c2ccc3cc[nH]c3c2)nc2ccccc21 (centres undefined)	0.1	-2.3	nt	-8.2	1.5*
Cc1cc(C)c(NC(=O)CSc2nc3ncc(Br)cc3[nH]2)c(C)c1	0.1	18.7*	-2.3	-5.0	-0.3
CCCCn1c(N)c(N(CC(C)C)C(=O)c2ccc(S(=O)(=O)N3CCCCC3)cc2)c(=O)[nH]c1=O	57.9*	0.2	-3.5	-1.8	-0.2
C[C@@H]1CN([C@H](C)CO)C(=O)c2cc(NC(=O)NC3CCCCC3)ccc2O[C@H]1CN(C)S(=O)(=O)c1ccc(Cl)cc1	141.0*	7.2	-0.2[16.7 µM]	3.1	0.1
Cc1cccc2sc(NC(=O)CN3C(=O)C4CC=CCC4C3=O)nc12 (centres undefined)	-0.2	-0.8	nt	0.5	43.9*
COCC(=O)N(C)C[C@H]1Oc2ncc(-c3ccc(C)cc3)cc2C(=O)N([C@H](C)CO)C[C@@H]1C	0.7	-1.7	0.1[16.7 µM]	1.0	0.1
CCCCn1c(N)c(N(CC)C(=O)c2cc(Br)ccc2Cl)c(=O)[nH]c1=O	nt	-3.3	nt	6.0	43.6*
CO[C@H](CN(C)C(=O)c1ccccc1F)[C@H](C)CN([C@@H](C)CO)S(=O)(=O)c1ccc(Cl)cc1	-0.1	-2.8	nt	8.4	0.2
COc1cccc(S(=O)(=O)N[C@H]2CC[C@H](CCNC(=O)Cc3ccncc3)O[C@@H]2CO)c1	0.0	15.8*	nt	3.3	-0.3
S=C(Nc1ccc(Cl)c(Cl)c1)NC1CCCCC1	nt	-1.5	159.2*	-24.7	-0.2
COc1ccc(S(=O)(=O)N(C)C[C@H]2OCCCC[C@H](C)Oc3ccc(NS(=O)(=O)c4ccc(F)cc4)cc3C(=O)N([C@@H](C)CO)C[C@H]2C)cc1	-0.2	23.4*	12.7[16.7 µM]	-4.6	-0.5
CN(C)C(=O)[C@@]1(Cc2ccccc2)COC(c2ccc(OCCCO)cc2)=N1	nt	0.1	nt	7.0	-0.1
C[C@H]1CN([C@@H](C)CO)C(=O)Cc2cc(NS(=O)(=O)c3ccc(Cl)cc3)ccc2O[C@@H]1CN(C)Cc1ccc(-c2ccccc2)cc1	1.2	nt	-2.6[16.7 µM]	nt	nt
C[C@H]1CN([C@@H](C)CO)C(=O)c2cc(NC(=O)Nc3ccc4c(c3)OCO4)ccc2O[C@@H]1CN(C)S(=O)(=O)c1ccc(F)cc1	50.3*	1.5	0.7[16.7 µM]	-0.7	-0.3
COc1ccc(NC(=O)COC(=O)c2cccc(S(=O)(=O)N(C)C)c2)cc1	2.0	3.1	-13.9	-6.2	43.0*
Cn1cccc1CC(=O)NNC(=O)Nc1ccc(Cl)cc1	nt	-3.0	nt	-11.1	44.4*
CC(C)(C)OC(=O)N1CCCC(C(=O)Nc2cccc(C(=O)NCCCCc3ccccc3)c2)C1 (centres undefined)	0.7	16.5*	0.0	-0.4	0.3
C[C@H]1CN([C@@H](C)CO)S(=O)(=O)c2ccc(C#Cc3ccc(F)cc3)cc2O[C@H]1CN(C)CC1CC1	0.2	10.1	-1.5[16.7 µM]	0.0	nt
COc1ccc2c3c(n(C)c2c1)[C@H](CO)N(C(=O)c1ccccc1)CC31CN(C(=O)c2ccccc2)C1	0.0	1.2	nt	1.4	-0.1
COc1cccc(C#Cc2cnc3c(c2)C(=O)N([C@@H](C)CO)C[C@@H](C)[C@H](CN(C)C(=O)C2CCC2)O3)c1	0.5	-4.0	-17.6[16.7 µM]	-11.1	0.0
COc1cccc(CNC(=O)C[C@H]2CC[C@H]3[C@H](COc4ccc(NS(=O)(=O)c5ccccc5F)cc4C(=O)N3C)O2)c1	0.2	20.2*	-1.7[16.7 µM]	11.0	-0.2
